Data from ChEMBL document CHEMBL1123213, “Neuroleptic activity of chiral trans-hexahydro-gamma-carbolines” (J Med Chem, 1986).

Legend:
Dopamine receptor [1] = assay: Inhibition of [3H]spiroperidol (0.5 nM) binding to dopamine receptor from rat striatal membrane.
Rattus norvegicus [2] = assay: Antagonistic activity against amphetamine-induced stereotypy in rats; (5 mg/kg administered ip 1 hr after the test compound).; assay type: functional
How it was run: (§1)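 Rats housed singly in covered compartments, briefly acclimated, then dosed sc in groups of five at doses spaced 0.5 log unit (1, 3.2, 10, 32 mg/kg). d-Amphetamine sulfate 5 mg/kg ip given 1, 5 and 24 h later. Behaviour scored on a six-point scale 1 h after each challenge. ED50 by linear regression or by inspection; no fiducial limits.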

Rattus norvegicus [3] = assay: Compound was tested for the antagonistic activity against amphetamine-induced stereotypy in rats; (5 mg/kg administered ip 5 hr after the test compound).; assay type: functional; how it was run: as §1
Rattus norvegicus [4] = assay: Compound was tested for the antagonistic activity against amphetamine-induced stereotypy in rats; (5 mg/kg administered ip 24 hr after the test compound).; assay type: functional; how it was run: as §1
Mus musculus [5] = assay: Compound was tested for the anticholinergic activity against tetrabenazine-treated mice; activity expressed as the pupil size at the dose of 32 mg/kg sc; assay type: functional; settings: route subcutaneous
Rattus norvegicus [6] = assay: Compound was tested for the antagonistic activity against amphetamine-induced stereotypy in rats; (5 mg/kg administered ip 24 hr after the test compound); assay type: functional; how it was run: as §1
Rattus norvegicus [7] = assay: Compound was tested for the antagonistic activity against amphetamine-induced stereotypy in rats; (5 mg/kg administered ip 5 hr after the test compound); assay type: functional; how it was run: as §1
Dopamine receptor [8] = assay: Compound was tested for inhibition of [3H]spiroperidol (0.5 nM) binding to dopamine receptor from rat striatal membrane; Insoluble
Rattus norvegicus [9] = species on record: Rattus norvegicus; assay: Compound was tested for the antagonistic activity against amphetamine-induced stereotypy in rat.; assay type: functional; how it was run: as §1
Rattus norvegicus [10] = assay: Compound was tested for the antagonistic activity against amphetamine-induced stereotypy in rats; (5 mg/kg administered ip 5 after the test compound).; assay type: functional; how it was run: as §1
Mus musculus [11] = assay: Compound was tested for the anticholinergic activity against tetrabenazine-treated mice; activity expressed as the pupil size at the dose of 1 mg/kg sc; settings: route subcutaneous
Mus musculus [12] = assay: Compound was tested for the anticholinergic activity against tetrabenazine-treated mice; activity expressed as the pupil size at the dose of 100 mg/kg sc; assay type: functional; settings: route subcutaneous
How it was run: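 Groups of five mice dosed sc with test compound, then 1 h later tetrabenazine 32 mg/kg ip. After 30 min, pupil size measured with a binocular microscope; reticle readings converted to mm. Reported as mean ± SD pupil size (mm). Vehicle-pretreated tetrabenazine control groups of five run alongside.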

Mus musculus [13] = assay: Compound was tested for the anticholinergic activity against tetrabenazine-treated mice; activity expressed as the pupil size at the dose of 10 mg/kg sc; assay type: functional; settings: route subcutaneous
How it was run: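 Mice in groups of five dosed sc, then given tetrabenazine 32 mg/kg ip 1 h later. Pupils measured 30 min afterward under a binocular microscope, with reticle readings converted to mm. Reported as mean ± SD pupil size. Vehicle-pretreated tetrabenazine groups served as controls.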

[14] = Rattus norvegicus, ip, 1 h, read-out: ED50
[15] = Rattus norvegicus, ip, 24 h, read-out: ED50
[16] = Rattus norvegicus, ip, 5 h, read-out: ED50

Row | Structure (SMILES) | IC50 (Dopamine receptor [1]) [µM] | ED50 (Rattus norvegicus [2]; [14]) [mg/kg] | ED50 (Rattus norvegicus [3]) [mg/kg] | ED50 (Rattus norvegicus [4]) [mg/kg] | further results
1 | OC(CCN1CC[C@H]2[C@H](C1)c1cc(F)ccc1N2c1ccc(F)cc1)(c1ccccc1)c1ccccc1 | 0.22 | > 10 | > 10 |  | 
2 | O=C1CNC(=O)N1CCN1CCC2c3cc(F)ccc3N(c3ccc(F)cc3)C2C1 (configuration not stated) | 0.026 | 0.57 | 0.57 | > 32 | 
3 | O=C1CNC(=O)N1CCCN1CCC2c3cc(F)ccc3N(c3ccc(F)cc3)C2C1 (configuration not stated) | 0.014 | 0.11 | 0.05 | > 0.32 | 
4 | O=C(CCCN1CC[C@H]2[C@H](C1)c1cc(F)ccc1N2c1ccc(F)cc1)NC1CCCCC1 | 0.012 | 0.45 | 0.14 | 0.57 | Pupil size (Mus musculus [5]): 0.23 mm
5 | Fc1ccc(N2c3ccc(F)cc3[C@H]3CNCC[C@@H]32)cc1 | 0.0067 | 0.36 |  |  | ED50 (Rattus norvegicus [6]; [15]): > 10 mg/kg; ED50 (Rattus norvegicus [7]; [16]): 0.45 mg/kg
6 | I.O=C(CCCN1CC[C@H]2[C@H](C1)c1cc(F)ccc1N2c1ccc(F)cc1)N(c1ccccc1)C1CCCCC1 |  | > 32 | 1 | < 32 | IC50 (Dopamine receptor [8]): Insoluble
7 | Cl.O=C(Nc1ccccc1)OCCN1CC[C@H]2[C@H](C1)c1cc(F)ccc1N2c1ccc(F)cc1 | 0.045 | 0.57 | 0.45 | 2.3 | 
8 | Cl.Fc1ccc(N(c2ccc(F)cc2)C2CCNCC2)cc1 | > 1 |  |  |  | 
9 | CN1CCC2C(C1)c1cc(F)ccc1N2c1ccc(F)cc1.Cl (configuration not stated) | 0.0075 |  |  |  | ED50 (Rattus norvegicus [9]): 0.3 mg/kg
10 | Cl.O=C1CNC(=O)N1CCCCCCN1CC[C@@H]2c3cc(F)ccc3N(c3ccc(F)cc3)[C@H]2C1 | 0.014 | 0.13 | 0.02 | 0.07 | 
11 | Cl.O=C(NCCCCCCN1CCc2c(c3cc(F)ccc3n2-c2ccc(F)cc2)C1)c1ccccc1 | 0.0085 |  |  |  | ED50 (Rattus norvegicus [9]): > 10 mg/kg
12 | Cl.O=C1CNC(=O)N1CCCCCCN1CCc2c(n(-c3ccc(F)cc3)c3ccc(F)cc23)C1 | 0.0058 | 1 | 0.75 | > 10 | 
13 | Cl.O=C(O)CCCN1CCC2C(C1)c1cc(F)ccc1N2c1ccc(F)cc1 (configuration not stated) | 0.14 |  |  |  | ED50 (Rattus norvegicus [9]): 0.36 mg/kg
14 | Cl.O=C(NCCCCCCN1CCC2C(C1)c1cc(F)ccc1N2c1ccc(F)cc1)c1ccccc1 (configuration not stated) | 0.013 |  |  |  | ED50 (Rattus norvegicus [9]): 0.1 mg/kg
15 | Cl.OC(CCCN1CCC(N(c2ccc(F)cc2)c2ccc(F)cc2)CC1)c1ccc(F)cc1 (configuration not stated) | 1 |  |  |  | 
16 | CC(=O)NCCCCN1CCC2C(C1)c1cc(F)ccc1N2c1ccc(F)cc1.Cl (configuration not stated) | 0.013 |  |  |  | ED50 (Rattus norvegicus [9]): 0.006 mg/kg
17 | Cl.O=C(CCCN1CCC(N(c2ccc(F)cc2)c2ccc(F)cc2)CC1)c1ccc(F)cc1 | 0.068 | > 32 |  | > 32 | 
18 | Cl.O[C@H](CCCN1CCC2C(C1)c1cc(F)ccc1N2c1ccc(F)cc1)c1ccc(F)cc1 (some centres not stated) | 0.025 | 0.21 | 0.05 | 0.02 | 
19 | Cl.O=C(CCCN1CC[C@H]2[C@H](C1)c1cc(F)ccc1N2c1ccc(F)cc1)Nc1ccccc1 | 0.019 | 0.45 |  | 1.8 | Pupil size (Mus musculus [5]): 0.28 mm; ED50 (Rattus norvegicus [10]): 0.18 mg/kg
20 | Cl.O=C(O)CCCN1CCc2c(c3cc(F)ccc3n2-c2ccc(F)cc2)C1 | > 0.32 |  |  |  | 

Row | Structure (SMILES) | IC50 (Dopamine receptor [1]) [µM] | ED50 (Rattus norvegicus [2]; [14]) [mg/kg] | ED50 (Rattus norvegicus [3]) [mg/kg] | ED50 (Rattus norvegicus [4]) [mg/kg] | further results
21 | Cl.O=C1CNC(=O)N1CCCCN1CC[C@@H]2c3cc(F)ccc3N(c3ccc(F)cc3)[C@H]2C1 | 0.012 | 0.057 | 0.018 | 0.18 | 
22 | Cl.O=C1CNC(=O)N1CCCCCCN1CCC2c3cc(F)ccc3N(c3ccc(F)cc3)C2C1 (configuration not stated) | 0.0094 | 0.18 | 0.033 | > 0.32 | 
23 | CC(=O)NCCCCN1CCc2c(c3cc(F)ccc3n2-c2ccc(F)cc2)C1.Cl | 0.054 |  |  |  | ED50 (Rattus norvegicus [9]): > 3.2 mg/kg
24 | Cl.O=C1CNC(=O)N1CCCCCN1CC[C@@H]2c3cc(F)ccc3N(c3ccc(F)cc3)[C@H]2C1 | 0.006 | 0.04 | 0.02 | 0.05 | 
25 | CN1CCc2c(c3cc(F)ccc3n2-c2ccc(F)cc2)C1.Cl |  |  |  |  | ED50 (Rattus norvegicus [9]): > 1 mg/kg
26 | Fc1ccc(N2c3ccc(F)cc3[C@@H]3CNCC[C@H]32)cc1 | 3.2 |  |  |  | 
27 | O=C(NCCN1CC[C@H]2[C@H](C1)c1cc(F)ccc1N2c1ccc(F)cc1)C(CO)c1ccccc1 (some centres not stated) | 0.035 | 2.8 | 0.89 | 32 | Pupil size (Mus musculus [5]): 0.23 mm
28 | Fc1ccc(N2c3ccc(F)cc3[C@H]3CN(CCn4c5ccccc5c5ccccc54)CC[C@@H]32)cc1 |  | > 32 | > 32 |  | IC50 (Dopamine receptor [8]): Insoluble
29 | Fc1ccc(-n2c3c(c4cc(F)ccc42)CNCC3)cc1 | 0.35 | > 10 |  |  | 
30 | O[C@H](CCCN1CC[C@H]2[C@H](C1)c1cc(F)ccc1N2c1ccc(F)cc1)c1ccc(F)cc1 (stereo in doubt; 2a) | 0.025 |  |  |  | ED50 (Rattus norvegicus [6]): 0.02 mg/kg; ED50 (Rattus norvegicus [2]): 0.21 mg/kg; ED50 (Rattus norvegicus [7]): 0.05 mg/kg
31 | O[C@H](CCCN1CC[C@H]2[C@H](C1)c1cc(F)ccc1N2c1ccc(F)cc1)c1ccc(F)cc1 (stereo in doubt; 2b) | 0.35 |  |  |  | ED50 (Rattus norvegicus [6]): >10 mg/kg; ED50 (Rattus norvegicus [2]): >10 mg/kg; ED50 (Rattus norvegicus [7]): 5.7 mg/kg
32 | O[C@H](CCCN1CC[C@@H]2[C@@H](C1)c1cc(F)ccc1N2c1ccc(F)cc1)c1ccc(F)cc1 (stereo in doubt; 2c) | 0.022 |  |  |  | ED50 (Rattus norvegicus [6]): 0.02 mg/kg; ED50 (Rattus norvegicus [2]): 0.05 mg/kg; ED50 (Rattus norvegicus [7]): 0.02 mg/kg
33 | O[C@H](CCCN1CC[C@@H]2[C@@H](C1)c1cc(F)ccc1N2c1ccc(F)cc1)c1ccc(F)cc1 (stereo in doubt; 2d) | 1.8 |  |  |  | ED50 (Rattus norvegicus [6]): >10 mg/kg; ED50 (Rattus norvegicus [2]): >10 mg/kg; ED50 (Rattus norvegicus [7]): 18.1 mg/kg
34 | CN1[C@@H]2CC[C@H]1C[C@@H](OC(=O)C(CO)c1ccccc1)C2.O=S(=O)(O)O (some centres not stated) [ATROPINE SULFATE] |  |  |  |  | Pupil size (Mus musculus [11]): 1.98 mm
35 | CN1CCN(C2=Nc3cc(Cl)ccc3Nc3ccccc32)CC1 [CLOZAPINE] |  |  |  |  | Pupil size (Mus musculus [12]): 1.13 mm
36 | CNCCCN1c2ccccc2CCc2ccccc21.Cl [DESIPRAMINE HYDROCHLORIDE] |  |  |  |  | Pupil size (Mus musculus [13]): 0.66 mm
37 | OC(CCCN1CCc2c(c3cc(F)ccc3n2-c2ccc(F)cc2)C1)c1ccc(F)cc1 (configuration not stated) [FLUTROLINE] | 0.012 | 1 |  |  | ED50 (Rattus norvegicus [6]; [15]): 2.2 mg/kg; ED50 (Rattus norvegicus [7]; [16]): 0.15 mg/kg
38 | O=C(CCCN1CCC(O)(c2ccc(Cl)cc2)CC1)c1ccc(F)cc1 [HALOPERIDOL] |  | 0.66 |  |  | ED50 (Rattus norvegicus [6]; [15]): > 10 mg/kg; ED50 (Rattus norvegicus [7]; [16]): 0.75 mg/kg
39 | OC1(c2ccc(Cl)c(C(F)(F)F)c2)CCN(CCCC(c2ccc(F)cc2)c2ccc(F)cc2)CC1 [PENFLURIDOL] | 0.062 | ~32 |  |  | ED50 (Rattus norvegicus [6]; [15]): 3.9 mg/kg; ED50 (Rattus norvegicus [7]; [16]): 2.4 mg/kg
